Published values collected from several papers.
Protocols differ between the studies behind these lines.
Read-out: enzyme activity
Action: inhibitor
IGF1R: Insulin-like growth factor 1 receptor (IGF1R, Homo sapiens, UniProt P08069)
IGF1R phosphorylated: Insulin-like growth factor 1 receptor, phosphorylated (IGF1R, Homo sapiens, UniProt P08069)

SMILES | target | method | concentration | remaining activity
Oc1cccc(-c2nc(N3CCOCC3)c3oc4ncccc4c3n2)c1 | IGF1R | – | 10 µM | 54%
CCCOc1ccc(OC)c(F)c1C(=O)c1ccc(C(=O)N[C@@H]2CNC[C@H]2NC(=O)c2ccc3[nH]ncc3c2)cc1 | IGF1R | – | 10 µM | 90%
Cc1cnc(NC2CCOCC2)nc1-n1cnc(C(=O)NC(CN)c2cc(F)cc(Cl)c2)c1 (stereo not shown) | IGF1R phosphorylated | radiometric | 1 µM | 108%
Cc1sc(C(=O)NC2COC2)cc1-n1cc(NC(=O)Nc2c(F)cccc2Cl)cn1 | IGF1R | – | 10 µM | 102%
COc1cc(Cl)c(C(=O)N[C@@H](CN[C@H]2CC[C@@H](N)CC2)Cc2ccc(C#N)cc2)cc1-c1ccc(CN[C@H](C)c2ccc(C)cc2)o1 | IGF1R phosphorylated | – | 1 µM | 117%
Cn1c(=O)n(-c2ccc(C(C)(C)C#N)cc2)c2c3cc(-c4cnc5ccccc5c4)ccc3ncc21 | IGF1R | – | 10 µM | 72%
CC(C)(C)c1nc2c(s1)c1nc(N)ncc1c1ccc(NS(=O)(=O)c3c(F)cccc3F)c(F)c12 | IGF1R | radiometric | 1 µM | 100%
Nc1nc(NC2CCCCC2)sc1C(=O)c1ccccc1 | IGF1R | – | 10 µM | 80%
COc1cc(Nc2cnc(C#N)c(O[C@H](C)CN(C)C)n2)ncc1-c1cnn(C)c1 | IGF1R | radiometric | 1 µM | 100%
CCN(CC)CCNC(=O)c1c(C)[nH]c(/C=C2\C(=O)Nc3ccc(F)cc32)c1C | IGF1R | – | 0.1 µM | 75%
CCN(CC)c1ccc(C2=NNC(=O)CC2C)cc1[N+](=O)[O-] (stereo not shown) | IGF1R phosphorylated | – | 10 µM | 102%
Cc1[nH]c(/C=C2\C(=O)Nc3ccc(F)cc32)c(C)c1C(=O)N[C@H]1CCN(C(=O)N(C)C)C1 | IGF1R | – | 0.1 µM | 115%
O=C(Nc1cnn(-c2csc(C(=O)NC3COC3)c2)c1)Nc1ccccc1Cl | IGF1R | – | 5 µM | 95.8%
